The values below come from ChEMBL document CHEMBL5233208, “Optimization of P2Y12 Antagonist Ethyl 6-(4-((Benzylsulfonyl)carbamoyl)piperidin-1-yl)-5-cyano-2-methylnicotinate (AZD1283) Led to the Discovery of an Oral Antiplatelet Agent with Improved Druglike Properties” (J Med Chem, 2019).

The source made the active and inactive calls. No cut-off for these calls is given here.

A short description of data set [1]: Metabolic stability in rat liver microsomes assessed as half life at […] measured up to 60 mins in presence of NADPH regeneration system by LC-MS/MS analysis. Type of data set: ADME, Microsome. On the technique in general: Liver microsomes are a subcellular fraction often used to study metabolism.
Data set [2] is described as follows: Tmax in Sprague-Dawley rat at 5 mg/kg,po measured up to 24 hrs by LC-MS/MS analysis. Type of data set: ADME, organism-based. The following applies: in vivo.
The nature of data set [3]: MRT in Sprague-Dawley rat at 5 mg/kg,po measured up to 24 hrs by LC-MS/MS analysis. Type of data set: ADME, organism-based. Particulars: in vivo.
Data set [4] deals with Rattus norvegicus. As to the kind of experiment: Antithrombotic activity in anesthetized Wistar rat model of tail-bleeding assessed as increase in bleeding time po administered as single dose measured at 1.5 hrs post dose. Type of data set: functional. In outline: (§1)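 Male rats (250–300 g, n = 10 per dose) acclimatized at least 7 days, then dosed by oral gavage. At 1.5 h, anesthetized with 2% pentobarbital i.p. at 50 mg/kg. Tail transected 4 mm from the tip and immersed in saline at 37 °C; bleeding ended when no blood appeared for 30 s. Bleeding time and blood loss weight recorded as mean ± SEM.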

The test system of data set [5] is Rattus norvegicus. In words: Antithrombotic activity in anesthetized Wistar rat model of tail-bleeding assessed as increase in bleeding weight at 40 mg/kg, po administered as single dose measured at 1.5 hrs post dose. Type of data set: functional. In outline:
as §1

Data set [6] can be described thus: Metabolic stability in human liver microsomes assessed as intrinsic clearance at 0.1 µM measured up to 60 mins in presence of NADPH regeneration system by LC-MS/MS analysis. Particulars: 1 h.
Another data set is filed under the species Homo sapiens. As to the kind of experiment: Antiplatelet activity in human platelet-rich plasma assessed as inhibition of ADP-induced platelet aggregation by aggregometry. Type of data set: functional. In outline: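 Human PRP from healthy donors free of aspirin/NSAIDs for at least two weeks, drawn into ACD; PRP spun at 300 g for 10 min, PPP at 2000 g. Compound in 0.5% DMSO preincubated 2 min at 37 °C with stirring (900 rpm). Aggregation induced by 10 μM ADP (final) and followed optically for 5 min.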

For data set [7], the system named is Rattus norvegicus. As to the kind of experiment: Antithrombotic activity in anesthetized Wistar rat model of tail-bleeding assessed as increase in bleeding weight at 5 mg/kg, po administered as single dose measured at 1.5 hrs post dose. Type of data set: functional. In outline:
as §1

Data set [8] is described as follows: Metabolic stability in human liver microsomes assessed as half life at […] measured up to 60 mins in presence of NADPH regeneration system by LC-MS/MS analysis. Type of data set: ADME, Microsome.
In data set [9] the test system is Rattus norvegicus. In words: Antithrombotic activity in anesthetized Wistar rat model of FeCL3-induced carotid artery thrombosis assessed as reduction in thrombus weight by measuring inhibition of thrombosis formation at 40 mg/kg, po administered as single dose measured at 1.5 hrs post dose. Type of data set: functional. Also noted: scale not given: the % may be the effect or the level left. In outline:
(§2)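 Compounds in 0.5% CMC-Na given to Wistar rats as a single oral gavage dose (10 mL/kg). Rats anesthetized with 2% pentobarbital i.p. at 50 mg/kg and kept on a heating pad. At 1.5 h post-dose, filter paper soaked in 20% FeCl3 applied to the isolated left carotid artery for 10 min; thrombus weight recorded. Mean ± SEM, n = 10.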

The subject of data set [10] is Rattus norvegicus. As to the kind of experiment: Antithrombotic activity in anesthetized Wistar rat model of tail-bleeding assessed as increase in bleeding weight at 10 mg/kg, po administered as single dose measured at 1.5 hrs post dose. Type of data set: functional. In outline:
as §1

A short description of data set [11]: Metabolic stability in rat liver microsomes assessed as intrinsic clearance at 0.1 µM measured up to 60 mins in presence of NADPH regeneration system by LC-MS/MS analysis. The following applies: 1 h.
Data set [12] can be described thus: Cmax in Sprague-Dawley rat at 5 mg/kg,po measured up to 24 hrs by LC-MS/MS analysis. The following applies: in vivo. Type of data set: ADME, organism-based. Also noted: time < 24 hrs, dose 5 mg/kg, route po.
The test system of data set [13] is Rattus norvegicus. As to the kind of experiment: Antithrombotic activity in anesthetized Wistar rat model of FeCL3-induced carotid artery thrombosis assessed as reduction in thrombus weight po administered as single dose measured at 1.5 hrs post dose. Type of data set: functional. In outline: as §2
The nature of data set [14]: Metabolic stability in dog liver microsomes assessed as half life at […] measured up to 60 mins in presence of NADPH regeneration system by LC-MS/MS analysis. Type of data set: ADME, Canis lupus familiaris, Microsome.
A short description of data set [15]: Oral bioavailability in Sprague-Dawley rat at 5 mg/kg,po measured up to 24 hrs by LC-MS/MS analysis. Type of data set: ADME, organism-based. The following applies: in vivo.
Data set [16] can be described thus: Metabolic stability in dog liver microsomes assessed as intrinsic clearance at 0.1 µM measured up to 60 mins in presence of NADPH regeneration system by LC-MS/MS analysis. Particulars: 1 h.
A short description of data set [17]: Half life in Sprague-Dawley rat at 5 mg/kg,po measured up to 24 hrs by LC-MS/MS analysis. Type of data set: ADME, organism-based. The following applies: in vivo.
The nature of data set [18]: AUC (0 to infinity) in Sprague-Dawley rat at 5 mg/kg,po measured up to 24 hrs by LC-MS/MS analysis. The following applies: in vivo. Type of data set: ADME, organism-based. Also noted: time < 24 hrs, dose 5 mg/kg, route po.
In data set [19] the test system is Rattus norvegicus. In words: Antithrombotic activity in anesthetized Wistar rat model of tail-bleeding assessed as increase in bleeding weight at 20 mg/kg, po administered as single dose measured at 1.5 hrs post dose. Type of data set: functional. In outline: as §1
For data set [20], the system named is Rattus norvegicus. As to the kind of experiment: Antithrombotic activity in anesthetized Wistar rat model of FeCL3-induced carotid artery thrombosis assessed as reduction in thrombus weight at 10 mg/kg, po administered as single dose measured at 1.5 hrs post dose. Type of data set: functional, organism-based. In outline: as §2
Data set [21] relates to Rattus norvegicus. As to the kind of experiment: Antithrombotic activity in anesthetized Wistar rat model of tail-bleeding assessed as increase in bleeding weight at […], po administered as single dose measured at 1.5 hrs post dose. Type of data set: functional.
Data set [22] deals with Rattus norvegicus. In words: Antithrombotic activity in anesthetized Wistar rat model of tail-bleeding assessed as increase in bleeding time at 40 mg/kg, po administered as single dose measured at 1.5 hrs post dose. Type of data set: functional. In outline:
as §1

For data set [23], the target named is T1, Cytochrome P450 3A4 (Homo sapiens, UniProt P08684). As to the kind of experiment: Inhibition of CYP3A4 in human liver microsomes using Midazolam as substrate preincubated for 10 mins followed by NADPH addition and measured after 15 mins by LC-MS/MS analysis.
T1 sequence (P08684 whole entry): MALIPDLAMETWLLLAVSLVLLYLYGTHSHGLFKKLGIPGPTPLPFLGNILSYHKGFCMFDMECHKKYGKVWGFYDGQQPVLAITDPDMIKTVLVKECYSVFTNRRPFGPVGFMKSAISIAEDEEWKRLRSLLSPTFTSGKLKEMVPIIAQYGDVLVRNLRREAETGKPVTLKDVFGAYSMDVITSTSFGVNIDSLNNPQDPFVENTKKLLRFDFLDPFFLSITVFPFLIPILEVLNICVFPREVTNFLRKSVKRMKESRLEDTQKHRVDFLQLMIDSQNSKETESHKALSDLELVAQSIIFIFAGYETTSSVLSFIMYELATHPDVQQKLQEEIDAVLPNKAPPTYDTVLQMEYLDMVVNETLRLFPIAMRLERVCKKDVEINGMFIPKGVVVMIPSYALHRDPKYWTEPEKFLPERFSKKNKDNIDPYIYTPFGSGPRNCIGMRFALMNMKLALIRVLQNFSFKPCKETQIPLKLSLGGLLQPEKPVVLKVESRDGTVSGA
For data set [24], the target named is T1, Cytochrome P450 3A4. In words: Inhibition of CYP3A4 in human liver microsomes using testosterone as substrate preincubated for 10 mins followed by NADPH addition and measured after 15 mins by LC-MS/MS analysis.
In a further data set the target is Cytochrome P450 2C19 (Homo sapiens, UniProt P33261). In words: Inhibition of CYP2C19 in human liver microsomes using S-mephenytoin as substrate preincubated for 10 mins followed by NADPH addition and measured after 15 mins by LC-MS/MS analysis.
Cytochrome P450 2C19, sequence (P33261 whole entry): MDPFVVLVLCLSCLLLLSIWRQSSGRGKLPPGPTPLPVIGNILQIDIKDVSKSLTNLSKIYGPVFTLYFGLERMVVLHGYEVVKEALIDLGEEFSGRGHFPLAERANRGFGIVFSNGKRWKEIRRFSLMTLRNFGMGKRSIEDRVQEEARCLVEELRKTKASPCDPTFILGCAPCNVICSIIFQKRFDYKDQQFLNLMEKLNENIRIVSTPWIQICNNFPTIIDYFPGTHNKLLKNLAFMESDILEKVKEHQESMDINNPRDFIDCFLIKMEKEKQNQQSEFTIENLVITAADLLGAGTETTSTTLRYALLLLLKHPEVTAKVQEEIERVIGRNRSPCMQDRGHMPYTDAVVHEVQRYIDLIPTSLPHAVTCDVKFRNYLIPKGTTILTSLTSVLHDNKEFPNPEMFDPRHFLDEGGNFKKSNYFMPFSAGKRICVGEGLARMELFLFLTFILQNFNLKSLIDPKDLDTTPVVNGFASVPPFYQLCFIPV
The target of another data set is T2, Cytochrome P450 1A2 (Homo sapiens, UniProt P05177).
T2 sequence (P05177 whole entry): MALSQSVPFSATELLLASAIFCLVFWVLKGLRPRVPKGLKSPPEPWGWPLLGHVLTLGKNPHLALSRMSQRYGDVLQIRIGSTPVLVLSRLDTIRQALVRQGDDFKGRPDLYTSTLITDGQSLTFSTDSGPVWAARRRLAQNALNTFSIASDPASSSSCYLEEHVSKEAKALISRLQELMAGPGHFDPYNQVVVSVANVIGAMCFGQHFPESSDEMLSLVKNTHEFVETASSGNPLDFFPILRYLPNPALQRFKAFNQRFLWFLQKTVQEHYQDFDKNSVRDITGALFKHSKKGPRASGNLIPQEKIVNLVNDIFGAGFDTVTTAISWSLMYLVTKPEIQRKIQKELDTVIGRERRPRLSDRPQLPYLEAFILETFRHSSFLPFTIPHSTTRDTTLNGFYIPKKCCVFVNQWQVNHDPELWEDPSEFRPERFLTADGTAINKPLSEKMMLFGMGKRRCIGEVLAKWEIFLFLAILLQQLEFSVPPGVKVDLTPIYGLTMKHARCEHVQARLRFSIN
As to the kind of experiment: Inhibition of CYP1A2 in human liver microsomes using phenacetin as substrate preincubated for 10 mins followed by NADPH addition and measured after 15 mins by LC-MS/MS analysis.

Another data set concerns the target Cytochrome P450 2C9 (Homo sapiens, UniProt P11712). In words: Inhibition of CYP2C9 in human liver microsomes using tolbutamide as substrate preincubated for 10 mins followed by NADPH addition and measured after 15 mins by LC-MS/MS analysis.
The next data set deals with Cytochrome P450 2D6 (Homo sapiens, UniProt P10635). In words: Inhibition of CYP2D6 in human liver microsomes using dextromethorphan as substrate preincubated for 10 mins followed by NADPH addition and measured after 15 mins by LC-MS/MS analysis.
Cytochrome P450 2D6, sequence (P10635 whole entry): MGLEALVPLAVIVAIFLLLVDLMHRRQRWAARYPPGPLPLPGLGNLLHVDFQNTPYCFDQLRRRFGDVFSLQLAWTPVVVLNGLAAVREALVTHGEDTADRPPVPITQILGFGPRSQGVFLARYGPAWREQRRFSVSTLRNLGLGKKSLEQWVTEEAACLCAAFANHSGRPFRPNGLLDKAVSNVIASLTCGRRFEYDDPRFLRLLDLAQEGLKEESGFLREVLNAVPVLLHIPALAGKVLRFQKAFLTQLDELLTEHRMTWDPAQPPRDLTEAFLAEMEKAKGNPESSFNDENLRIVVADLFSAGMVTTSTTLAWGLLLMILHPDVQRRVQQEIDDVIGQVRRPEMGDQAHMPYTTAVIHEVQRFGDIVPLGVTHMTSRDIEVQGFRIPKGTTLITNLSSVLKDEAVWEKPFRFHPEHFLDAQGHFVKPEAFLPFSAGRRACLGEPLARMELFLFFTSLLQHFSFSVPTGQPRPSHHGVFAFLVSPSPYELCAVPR

Cytochrome P450 2C9, sequence (P11712 whole entry): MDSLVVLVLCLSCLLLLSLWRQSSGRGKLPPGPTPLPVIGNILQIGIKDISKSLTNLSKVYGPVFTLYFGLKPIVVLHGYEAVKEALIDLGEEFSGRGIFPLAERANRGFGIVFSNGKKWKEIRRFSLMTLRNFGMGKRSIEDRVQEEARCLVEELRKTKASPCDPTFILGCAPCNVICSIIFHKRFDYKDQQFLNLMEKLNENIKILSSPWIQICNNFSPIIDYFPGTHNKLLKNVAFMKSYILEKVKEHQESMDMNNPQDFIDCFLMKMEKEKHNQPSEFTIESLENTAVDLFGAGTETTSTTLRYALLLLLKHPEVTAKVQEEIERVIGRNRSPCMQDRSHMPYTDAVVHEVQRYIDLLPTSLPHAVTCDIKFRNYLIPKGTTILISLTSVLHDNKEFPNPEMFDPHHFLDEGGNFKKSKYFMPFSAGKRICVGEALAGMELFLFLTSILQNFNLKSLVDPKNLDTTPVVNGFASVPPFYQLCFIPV

For `Cc1ccc(CS(=O)(=O)NC(=O)C2(C)CCN(c3nc4c(cc3C#N)C(=O)OC4)CC2)cc1`, the half-life is 1.48 h in [1], 3.47 h in [8], 1.62 h in [14] and 2.91 h in data set [17]. Also, the Tmax in data set [2] was found to be 0.25 h. This compound also showed a mean residence time MRT in data set [3] of 3.64 h. The ED100 in the data set with Rattus norvegicus [4] turned out to be 7.58 mg/kg. Moreover, the Activity stood at 0.66 g in the data set with Rattus norvegicus [5]; 0.31 g in the data set on Rattus norvegicus [7]; 56% in the data set on Rattus norvegicus [9]; 0.39 g in the data set with Rattus norvegicus [10]; 0.43 g in the data set on Rattus norvegicus [19]; 0.24 g with Rattus norvegicus [21]. Also, the intrinsic clearance stood at 10.1 mL/min/g in data set [6], 10.6 mL/min/g in data set [11] and 116.3 mL/min/g in data set [16]. The IC50 in the data set filed under Homo sapiens is 2.94 µM. The compound further showed a peak concentration (Cmax) in data set [12] of 1660 ng/mL. In addition, the ED50 in the data set with Rattus norvegicus [13] is 27 mg/kg. In [15], this compound displayed a bioavailability of 51%. The total exposure AUC(0-inf) in [18] amounted to 4120 ng·h/mL. Besides, the outcome in the data set on Rattus norvegicus [20] was Active. The Time in the data set on Rattus norvegicus [22] is 33.09 min.

Regarding `CC1(C(=O)NS(=O)(=O)c2ccc(Cl)s2)CCN(c2nc3c(cc2C#N)C(=O)OC3)CC1`, the half-life in data set [1] was 1.27 h; in data set [8] it was 3.4 h; in data set [14] it was 3.34 h; in data set [17] it was 1.26 h. In addition, in data set [2], the time of peak concentration (Tmax) worked out at 0.25 h. In data set [3], this compound displayed an MRT of 1.98 h. For the same compound, the IC50 is greater than 50 µM against Cytochrome P450 3A4 [23]; 1.64 µM in the data set listed under Homo sapiens; greater than 50 µM at Cytochrome P450 3A4 [24]; 7.75 µM at Cytochrome P450 2C19; greater than 50 µM at Cytochrome P450 1A2; greater than 50 µM against Cytochrome P450 2C9. For the same compound, the half-inhibitory concentration (IC50) on Cytochrome P450 2D6 is greater than 50 µM. Moreover, the intrinsic clearance came out at 10.3 mL/min/g in data set [6], 27.6 mL/min/g in data set [11] and 10.5 mL/min/g in data set [16]. The same compound registered a Cmax in [12] of 479 ng/mL. This compound registered an AUC(0-inf) in data set [18] of 1060 ng·h/mL. Also, the result in the data set on Rattus norvegicus [20] was Active.

As for `COC(=O)[C@H](c1ccccc1Cl)N1CCc2sccc2C1` [CLOPIDOGREL], the ED100 in the data set on Rattus norvegicus [4] worked out at 2.36 mg/kg. The Activity in the data set on Rattus norvegicus [7] is given as 0.7 g; in the data set with Rattus norvegicus [10], 1.2 g; with Rattus norvegicus [19], 1.99 g; with Rattus norvegicus [21], 0.44 g. Moreover, in the data set with Rattus norvegicus [13], the median effective dose (ED50) came out at 7 mg/kg.

For orientation: half-life means the time in which the quantity being followed falls by half. For orientation: Tmax means the time from dosing to the highest level. Broadly, the MRT is a mean duration of stay, worked out from the concentration-time curve. As usually defined, the IC50 is the concentration needed to halve the response being measured. One may read the Cmax as the peak of the concentration-time curve. What is called ED50 is the midpoint of the dose-response relation. For orientation: bioavailability means the share of a dose that reaches the circulation, judged against a reference dose that is usually intravenous. For orientation: AUC(0-inf) means total exposure, with the tail of the curve extrapolated.
